The text below walks through data of ChEMBL document CHEMBL1772954, “Antifungal, cytotoxic and SAR studies of a series of N-alkyl, N-aryl and N-alkylphenyl-1,4-pyrrolediones and related compounds” (Bioorg Med Chem, 2011).

A word on the GI50: it is the concentration at which growth is held to half of that of the control. As a reminder, the MFC is the smallest concentration meeting the test's criterion for killing the fungus. As a reminder, the MIC is the least concentration at which growth counts as inhibited. Low values mean greater potency, high ones weaker potency. One may read the HC50 as the concentration that lyses half of the red blood cells.

The test system of one data set is MCF7. Briefly: Cytotoxicity against human MCF7 cells assessed as cell growth after 2 days by sulforhodamine B assay. In kind it is functional. The conditions noted are these: MCF7, 48 h. In a few lines: (§1)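 NCI cell lines were run by the Monks method: cells were plated with compounds from DMSO stocks and incubated 2 days at 37 °C in 5% CO2, in duplicate. Cells were fixed with cold TCA, stained with 0.4% SRB, and the bound dye was solubilized in 10 mM tris-base and read at 515 nm. The zero-day control was subtracted, and GI50 was taken from the curves.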
For orientation: In SRB staining, fixed cells bind dye roughly in proportion to their protein.

Another data set deals with Nannizzia gypsea. Briefly: Antifungal activity against Microsporum gypseum C 115 2000. Type of data set: functional. In a few lines:
(§2)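 Dermatophytes tested by CLSI M38-A2 microdilution in MOPS-buffered RPMI-1640 at pH 7.0. Inoculum 1-5 × 10^3 CFU/mL; compounds 250 to 0.24 µg/ml in twofold steps, final DMSO <1%. Incubated at 28 °C in a moist, dark chamber and read according to control growth. MIC is the lowest concentration with complete inhibition. MFC is the lowest concentration with no growth after duplicate subculture on SDA.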

Another data set deals with Candida albicans. Kind of data set: Antifungal activity against Candida albicans ATCC 10213. Type of data set: functional. In a few lines: (§3)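 CLSI M27-A3 broth microdilution in RPMI-1640 buffered to pH 7.0 with MOPS. Inoculum 1-5 × 10^3 CFU/mL. Compound twofold dilutions from 250 to 0.24 µg/ml, final DMSO <1%. Incubated at 35 °C in a moist, dark chamber and read at 48 h. MIC is the lowest concentration giving total growth inhibition. For MFC, 5 µL from clear wells was plated in duplicate on SDA; MFC is the lowest concentration with no growth.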

For another data set, the system named is NCI-H460. Kind of data set: Cytotoxicity against human H460 cells assessed as cell growth after 2 days by sulforhodamine B assay. Type of data set: functional. The conditions noted are these: NCI-H460, 48 h. A digest of the protocol:
as §1

Data set [1] is described as follows: Cytotoxicity against human erythrocytes assessed as hemolysis by spectrometric analysis. In kind it is cell-based, Erythrocyte. A digest of the protocol: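 Human heparinized red blood cells were washed in PBS at pH 7.0 and suspended at 4% in sterile 5% glucose. Compounds from DMSO stocks were diluted in 5% glucose to final concentrations of 250 to 0.24 µg/ml and incubated with the cells at 37 °C. Released hemoglobin was read at 540 nm. HC50 is the concentration giving 50% lysis relative to the drug-free value.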

For data set [2], the system named is Trichophyton mentagrophytes. Kind of data set: Antifungal activity against Trichophyton mentagrophytes ATCC 9972. In kind it is functional. In a few lines: as §2
A further data set concerns Aspergillus fumigatus. Kind of data set: Antifungal activity against Aspergillus fumigatus ATCC 26934. Type of data set: functional. A digest of the protocol: (§4)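 Broth microdilution per CLSI M38-A2 in RPMI-1640 with MOPS at pH 7.0. Inoculum 1-5 × 10^3 CFU/mL, with twofold compound dilutions spanning 250-0.24 µg/ml (final DMSO <1%). Plates incubated at 35 °C, moist and dark, and read when the control fungus had grown. MIC is total growth inhibition. MFC comes from subculturing clear wells in duplicate onto SDA.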

A further data set concerns Candida tropicalis. Kind of data set: Antifungal activity against Candida tropicalis C 131 2000. Type of data set: functional. A digest of the protocol: as §3
A further data set concerns Aspergillus niger. Briefly: Antifungal activity against Aspergillus niger ATCC 9029. In kind it is functional. In a few lines:
as §4

The subject of the next data set is Trichophyton rubrum. Briefly: Antifungal activity against Trichophyton rubrum C 113 2000. Type of data set: functional. In a few lines: as §2
The next data set concerns Saccharomyces cerevisiae. Kind of data set: Antifungal activity against Saccharomyces cerevisiae ATCC 9763. In kind it is functional. A digest of the protocol:
as §3

The next data set deals with Cryptococcus neoformans. Briefly: Antifungal activity against Cryptococcus neoformans ATCC 32264. In kind it is functional. In a few lines:
as §3

In another data set the test system is Aspergillus flavus. Kind of data set: Antifungal activity against Aspergillus flavus ATCC 9170. In kind it is functional. In a few lines:
as §4

The next data set has as its system SF-268. Kind of data set: Cytotoxicity against human SF268 cells assessed as cell growth after 2 days by sulforhodamine B assay. Type of data set: functional. The settings on record: SF-268, 48 h. A digest of the protocol:
as §1

In brackets after ≈: the same amount, converted by molar mass.

With `COc1ccc(N2C(=O)C=CC2=O)c(OC)c1`, the 50% growth inhibitory concentration (GI50) with MCF7, in the data set on NCI-H460 and with SF-268 was above 10 µg/mL throughout. For the same compound, the minimum fungicidal concentration (MFC) against Nannizzia gypsea turned out to be 7.81 µg/mL (≈ 33.5 µM); in the data set with Candida albicans it was 15.6 µg/mL (≈ 67 µM); in [2], 3.9 µg/mL (≈ 16.7 µM); against Aspergillus fumigatus, 62.5 µg/mL (≈ 268 µM); with Candida tropicalis, 15.6 µg/mL (≈ 67 µM); with Aspergillus niger it was 62.5 µg/mL (≈ 268 µM). Also, the MFC came out at 7.81 µg/mL (≈ 33.5 µM) in the data set with Trichophyton rubrum, 7.81 µg/mL (≈ 33.5 µM) against Saccharomyces cerevisiae, 7.81 µg/mL (≈ 33.5 µM) in the data set with Cryptococcus neoformans and 125 µg/mL (≈ 536 µM) in the data set on Aspergillus flavus. In addition, the minimum inhibitory concentration (MIC) came to 3.9 µg/mL (≈ 16.7 µM) in the data set on Nannizzia gypsea; 15.6 µg/mL (≈ 67 µM) in the data set with Candida albicans; 3.9 µg/mL (≈ 16.7 µM) in data set [2]; 31.2 µg/mL (≈ 134 µM) with Aspergillus fumigatus; 15.6 µg/mL (≈ 67 µM) with Candida tropicalis; 15.6 µg/mL (≈ 67 µM) against Aspergillus niger. Besides, the MIC turned out to be 3.9 µg/mL (≈ 16.7 µM) in the data set with Trichophyton rubrum, 7.81 µg/mL (≈ 33.5 µM) in the data set with Saccharomyces cerevisiae, 7.81 µg/mL (≈ 33.5 µM) in the data set on Cryptococcus neoformans and 62.5 µg/mL (≈ 268 µM) against Aspergillus flavus. For the same compound, in data set [1], the HC50 was above 250 µg/mL.

Consider `O=C1C=CC(=O)N1c1ccc2c(c1)OCO2`, for which the GI50 in the data set with MCF7, in the data set with NCI-H460 and in the data set on SF-268 was above 10 µg/mL in each case. Also, the minimal fungicidal concentration (MFC) was found to be 1.95 µg/mL (≈ 8.98 µM) against Nannizzia gypsea; 62.5 µg/mL (≈ 288 µM) against Candida albicans; 3.9 µg/mL (≈ 18 µM) in data set [2]; 125 µg/mL (≈ 576 µM) in the data set with Aspergillus fumigatus; 62.5 µg/mL (≈ 288 µM) in the data set with Candida tropicalis; 125 µg/mL (≈ 576 µM) in the data set on Aspergillus niger. Moreover, the MFC is 3.9 µg/mL (≈ 18 µM) against Trichophyton rubrum, 15.6 µg/mL (≈ 72 µM) against Saccharomyces cerevisiae, 15.6 µg/mL (≈ 72 µM) against Cryptococcus neoformans and 125 µg/mL (≈ 576 µM) against Aspergillus flavus. Besides, the minimal inhibitory concentration (MIC) worked out at 1.95 µg/mL (≈ 8.98 µM) against Nannizzia gypsea; 31.2 µg/mL (≈ 144 µM) in the data set on Candida albicans; 1.95 µg/mL (≈ 8.98 µM) in [2]; 62.5 µg/mL (≈ 288 µM) in the data set on Aspergillus fumigatus; 31.2 µg/mL (≈ 144 µM) against Candida tropicalis; 62.5 µg/mL (≈ 288 µM) with Aspergillus niger. Further, the MIC is 1.95 µg/mL (≈ 8.98 µM) in the data set with Trichophyton rubrum, 7.81 µg/mL (≈ 36 µM) against Saccharomyces cerevisiae, 7.81 µg/mL (≈ 36 µM) against Cryptococcus neoformans and 62.5 µg/mL (≈ 288 µM) against Aspergillus flavus. Moreover, the HC50 in data set [1] was above 250 µg/mL.

`Cc1ccccc1N1C(=O)C=CC1=O`: the GI50 with MCF7, in the data set on NCI-H460 and in the data set with SF-268 was above 10 µg/mL in each case. Also, the minimal fungicidal concentration (MFC) is 7.81 µg/mL (≈ 41.7 µM) against Nannizzia gypsea; 15.6 µg/mL (≈ 83.5 µM) against Candida albicans; 3.9 µg/mL (≈ 20.8 µM) in [2]; 125 µg/mL (≈ 668 µM) against Aspergillus fumigatus; 31.2 µg/mL (≈ 167 µM) against Candida tropicalis; 62.5 µg/mL (≈ 334 µM) against Aspergillus niger. Further, the minimal fungicidal concentration (MFC) was 3.9 µg/mL (≈ 20.8 µM) against Trichophyton rubrum, 7.81 µg/mL (≈ 41.7 µM) in the data set on Saccharomyces cerevisiae, 7.81 µg/mL (≈ 41.7 µM) with Cryptococcus neoformans and 62.5 µg/mL (≈ 334 µM) against Aspergillus flavus. Besides, the MIC in the data set on Nannizzia gypsea was 3.9 µg/mL (≈ 20.8 µM); against Candida albicans, 15.6 µg/mL (≈ 83.5 µM); in [2], 1.95 µg/mL (≈ 10.4 µM); with Aspergillus fumigatus it was 62.5 µg/mL (≈ 334 µM); with Candida tropicalis, 15.6 µg/mL (≈ 83.5 µM); against Aspergillus niger it was 15.6 µg/mL (≈ 83.5 µM). In addition, the minimum inhibitory concentration (MIC) was 1.95 µg/mL (≈ 10.4 µM) with Trichophyton rubrum, 7.81 µg/mL (≈ 41.7 µM) against Saccharomyces cerevisiae, 7.81 µg/mL (≈ 41.7 µM) against Cryptococcus neoformans and 62.5 µg/mL (≈ 334 µM) with Aspergillus flavus. Moreover, the HC50 in [1] is above 250 µg/mL.

On to `Cc1ccc(N2C(=O)C=CC2=O)cc1`, for which the concentration for 50% growth inhibition (GI50) with MCF7, in the data set on NCI-H460 and in the data set with SF-268 was above 10 µg/mL throughout. Moreover, the MFC was determined as 3.9 µg/mL (≈ 20.8 µM) against Nannizzia gypsea; 31.2 µg/mL (≈ 167 µM) in the data set with Candida albicans; 7.81 µg/mL (≈ 41.7 µM) in data set [2]; 62.5 µg/mL (≈ 334 µM) against Aspergillus fumigatus; 31.2 µg/mL (≈ 167 µM) with Candida tropicalis; 31.2 µg/mL (≈ 167 µM) against Aspergillus niger. For the same compound, the MFC turned out to be 3.9 µg/mL (≈ 20.8 µM) against Trichophyton rubrum, 7.81 µg/mL (≈ 41.7 µM) in the data set on Saccharomyces cerevisiae, 7.81 µg/mL (≈ 41.7 µM) against Cryptococcus neoformans and 15.6 µg/mL (≈ 83.5 µM) in the data set with Aspergillus flavus. For the same compound, the MIC in the data set on Nannizzia gypsea was determined as 1.95 µg/mL (≈ 10.4 µM); with Candida albicans, 15.6 µg/mL (≈ 83.5 µM); in [2], 1.95 µg/mL (≈ 10.4 µM); against Aspergillus fumigatus it was 31.2 µg/mL (≈ 167 µM); in the data set on Candida tropicalis, 15.6 µg/mL (≈ 83.5 µM); with Aspergillus niger, 15.6 µg/mL (≈ 83.5 µM). Also, the MIC in the data set with Trichophyton rubrum came out at 1.95 µg/mL (≈ 10.4 µM); in the data set with Saccharomyces cerevisiae, 3.9 µg/mL (≈ 20.8 µM); against Cryptococcus neoformans, 3.9 µg/mL (≈ 20.8 µM); in the data set on Aspergillus flavus, 15.6 µg/mL (≈ 83.5 µM). In [1], the concentration for 50% haemolysis (HC50) is above 250 µg/mL.
